L major viab – Leishmania major promastigote growth inhibition, primary screen. inhibition, % at 10 µM. AID 1063, 2008. 200,000 tested, 9% active. Leishmania major promastigotes, resazurin fluorescence viability; in the data active means inhibition above about 50%;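 further: promastigotes grown with compound for 44 hours at 28 °C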
PMI activator – activators of human PMI, primary screen, biochemical, fluorescence intensity, near-Km mannose 6-phosphate. Mannose-6-phosphate isomerase (Homo sapiens), P34949. purified human PMI, coupled resazurin fluorescence, 20 min; active compounds read high; 1 = vehicle control, 0 substrate-free wells. activation factor at 20 µM. 190,000 tested, 0.005% active. AID 1214, 2008;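 active means activation factor of 2 or more at 20 µM, relative to plate controls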
Target sequence (P34949 whole entry, looked up): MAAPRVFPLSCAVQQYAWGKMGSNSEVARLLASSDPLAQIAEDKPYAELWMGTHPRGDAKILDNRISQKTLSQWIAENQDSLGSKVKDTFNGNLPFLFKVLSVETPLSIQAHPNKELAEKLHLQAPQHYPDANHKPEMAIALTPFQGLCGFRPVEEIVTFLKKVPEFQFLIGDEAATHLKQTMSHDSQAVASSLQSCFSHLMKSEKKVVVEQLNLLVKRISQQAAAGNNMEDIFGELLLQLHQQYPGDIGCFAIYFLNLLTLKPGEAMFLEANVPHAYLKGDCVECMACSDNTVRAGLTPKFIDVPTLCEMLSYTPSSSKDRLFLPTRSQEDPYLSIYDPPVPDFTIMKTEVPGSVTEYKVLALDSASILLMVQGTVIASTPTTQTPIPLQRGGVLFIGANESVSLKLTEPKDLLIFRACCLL
Calpain2 inh – inhibitors of pig calpain II, primary screen, biochemical, fluorogenic peptide substrate, 1536-well | purified calpain II, 30 min | inhibition, % at 16 µM | 220,000 tested, 0.37% active | AID 1236, 2008;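 active means inhibition above about 50%, limit read from the data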
Rad51 HR inh – human RAD51 strand exchange inhibitors, primary screen, biochemical, fluorescence. inhibition, % at 10 µM. 200,000 tested, 0.085% active. DNA repair protein RAD51 homolog 1 (Homo sapiens), Q06609. hRad51 DNA strand exchange, fluorescence dequenching. AID 1385, 2008;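 active means inhibition above 40% at the single screening dose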
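Test system: preformed human Rad51 ssDNA filaments; also added: Donor/quencher-labelled 47-bp dsDNA substrate; doses: 10 µM final, single point; times: 37 °C 15-min filament assembly, 30-min compound preincubation, 15-min exchange; detection: FRET fluorescence dequenching, excitation 485 nm, emission 520 nm; read-out basis: Fluorescence-based percent inhibition, control- and blank-normalised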
WT yeast gro inh – growth inhibition of WT strain, primary screen, mitochondrial fusion inhibitor project, WT and mutant strains, chemical genetic; mitochondrial fusion phenotypic screen; inhibition, % at 10 µM; 190,000 tested, 2.1% active; in the data active means inhibition above about 58%; tested in S. cerevisiae
PMI act hi M6P – human PMI activators, high substrate, primary screen, biochemical, fluorescence intensity, near-saturating mannose 6-phosphate | activation factor at 20 µM | coupled PMI enzyme assay, resazurin fluorescence, 20 min; active compounds read high; 1 = untreated enzyme, 0 = substrate-free blank | 190,000 tested, 0.34% active | Mannose-6-phosphate isomerase (Homo sapiens), P34949;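 active means activation factor of 2 or more at 20 µM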
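Material: human phosphomannose isomerase with PGI, G6PDH, diaphorase coupling enzymes / Reagent: Man-6-P substrate 1.0 mM / Dosing: single compound dose of 20 µM, 1% DMSO final / Incubation: enzyme reaction with compound 20 min at room temperature / Signal: resorufin fluorescence (Ex 544/Em 590 nm) from resazurin via diaphorase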
Each line names hits and unclear results; the compound was inactive in the other large screens; ! = a repeat was not active. Compounds with a hit are over-represented: about 9.8% of the library has one in this group of screens.

O=C(COc1ccc(Br)cc1CNC1CCCCC1)NCCc1ccccc1	L major viab 93
COc1ccccc1-n1c([S-])c(C(=O)Nc2ccccc2C(F)(F)F)[n+]2ccc(C(=O)NCCO)cc12	Calpain2 inh 69
CC1=CC(C)(C)N2C(=O)C(=O)c3cc(OC(=O)c4ccco4)cc1c32	none
CC1(C)C2CC=C(/C=N/NC(=O)C(N)=O)C1C2 (stereo not drawn)	none (no result: L major viab, PMI activator, WT yeast gro inh, PMI act hi M6P)
CCN1CCN(c2nc(-c3cccnc3)nc3ccccc23)CC1	L major viab 54
Clc1ccc2nc(N3CCNCC3)nc(-c3ccccc3)c2c1	L major viab 101 (no result: Calpain2 inh)
Fc1cc(F)c2nc(N3CCCC3)sc2c1	none
COc1cccc(-c2cc(C(=O)Nc3c(C)nn(Cc4ccccc4C)c3C)no2)c1	L major viab 52
CN1CCN(c2ccc(C(=O)c3cn(-c4ccc(F)c(Cl)c4)nn3)cc2)CC1	L major viab 50.0
Cc1ccc(C)c(N2CCN(C(=O)C(Cc3ccccc3)n3cccc3)CC2)c1 (stereo not drawn)	WT yeast gro inh 62
COC(=O)Nc1[nH]ncc1[N+](=O)[O-]	none
CNC(=S)NNC(=O)c1ccccc1F	Calpain2 inh 90
Fc1ccc(C2=CC(c3ccc(Br)o3)n3ncnc3N2)cc1 (stereo not drawn)	none
CC1=C(C)CC(C(=O)N2CCN(C/C=C/c3ccccc3)CC2)C(C(=O)O)C1 (stereo not drawn)	none (no result: PMI activator, PMI act hi M6P)
O=[N+]([O-])c1nn(-c2cccc(Cl)c2)n(O)c1=NCc1cccnc1	none
COc1ccc(Cl)cc1NC(=S)N(Cc1ccc(C(=O)O)cc1)Cc1ccc(OC)c(OC)c1	none
COC(=O)c1ccc(N=c2sc(C(=O)OC)cc(=O)n2C)cc1	none
COc1ccc(N(CC(=O)Nc2cccc(N(C)S(C)(=O)=O)c2)S(=O)(=O)c2ccc(C)cc2)cc1	L major viab 67
CCN1CCCC1CNC(=O)CSCc1nc(-c2ccccc2C)oc1C (stereo not drawn)	L major viab 99
Cc1cc(C)nc(N/N=C/c2sccc2C)n1	none
Cc1nn(-c2ccc(F)cc2)c(C)c1CN1CCN(CCC(C)C)C(CCO)C1 (stereo not drawn)	L major viab 55
CC(C)c1ccccc1-n1c(SCC(=O)c2ccc3c(c2)NC(=O)CO3)nc2ccccc2c1=O	L major viab 67
COCCn1c(N)c(C(=S)NC(=O)c2cccs2)c(=O)[nH]c1=O	none (no result: L major viab, PMI activator, WT yeast gro inh, PMI act hi M6P)
CCOc1ccc(CN2CCN(Cc3cccn3-c3nccs3)CC2CCO)cc1 (stereo not drawn)	none (no result: L major viab, PMI activator, WT yeast gro inh, PMI act hi M6P)
NC1=NC(=O)C(CC(=O)Nc2ccc3c(c2)OCO3)S1 (stereo not drawn)	none
NC(=O)[C@@H]1CCCN1Cc1nc(-c2cccs2)no1	none (no result: Rad51 HR inh)
COc1ccc(-c2nnn(CC(=O)N(CCCN3CCOCC3)C(C(=O)NC3CCCC3)c3ccco3)n2)cc1 (stereo not drawn)	none
COc1ccc(-c2cc(C(=O)NCc3cn(C)nc3C)c3ccccc3n2)cc1OC	Calpain2 inh 52
COc1ccc(NC(=O)c2ccc(-c3ccccc3C(F)(F)F)o2)cc1	WT yeast gro inh 66.9
COc1ccc(N2CCN(S(=O)(=O)/C=C/c3ccccc3)CC2)cc1	none
COc1ccc(-c2cc(C(F)(F)F)n3ncc(C(=O)N(C)Cc4ccccc4)c3n2)cc1	none (no result: Rad51 HR inh)
C=CCOC(=O)C1=C(C)NC(=S)NC1/C=C/c1ccccc1 (stereo not drawn)	L major viab 89 (no result: WT yeast gro inh)
CCOC(=O)c1ccc(NC(=O)c2cn(CCC#N)nc2-c2ccc3c(c2)OCCO3)cc1	L major viab 68.3
CC(C)(C)c1cc(C(c2cccnc2)N2CCN(CCO)CC2)cc(C(C)(C)C)c1O (stereo not drawn)	L major viab 100, WT yeast gro inh 72
Cc1ccc(NC2=Nc3ccccc3N3C2=Nc2c(c(C)nn2-c2ccccc2)C3c2ccc(O)c(O)c2)cc1 (stereo not drawn)	L major viab 86 (no result: Rad51 HR inh)
O=C(Nc1cc(Sc2ccccn2)cc([N+](=O)[O-])c1)c1cccc(F)c1	L major viab 94.6, Calpain2 inh 53.2
O=C(NCc1cccs1)c1nc(-c2cccs2)no1	Rad51 HR inh 41.3
O=C(Cn1cncc1-c1ccc([N+](=O)[O-])cc1)Nc1ccccc1F	L major viab 52
N#C/C(=C\c1coc2ccc(O)cc2c1=O)C(=O)Nc1nc2ccccc2s1	none (no result: L major viab, PMI activator, WT yeast gro inh, PMI act hi M6P)
CCN(CC)S(=O)(=O)c1cccc(C(=O)NCCCn2ccnc2)c1	none (no result: L major viab, PMI activator, WT yeast gro inh, PMI act hi M6P)
O=C(O)c1ccccc1C(=O)N1CC=C(c2ccccc2)CC1	L major viab 90
COc1cccc(/C=N/NC(=O)CSc2nnc(C)n2-c2ccccc2)c1O	none (no result: Rad51 HR inh)
Cc1ccc(C(C(=O)NC(C)(C)C)N(CC2CCCO2)C(=O)Cn2nnc(-c3ccc(C)o3)n2)cc1 (stereo not drawn)	L major viab 53.9
COc1ccc(CC2(CO)CCN(Cc3ccc(NC(C)=O)cc3)CC2)cc1	none (no result: Rad51 HR inh)
CC1=C(C#N)C(=O)N(C2CCS(=O)(=O)C2)C(=O)/C1=C\c1ccc(C)o1 (stereo not drawn)	none (no result: L major viab, PMI activator, WT yeast gro inh, PMI act hi M6P)
CSc1ccc(CN2CCCC(CNC(=O)c3ccc(F)cc3)C2)cc1 (stereo not drawn)	L major viab 84 (no result: Rad51 HR inh)
COc1cc(NC2c3ccccc3C(=O)N2c2ccc(C)cn2)cc(OC)c1OC (stereo not drawn)	none
O=C(Nc1cccc2ccccc12)c1nn(C23CC4CC(CC(C4)C2)C3)cc1[N+](=O)[O-]	L major viab 81 (no result: Rad51 HR inh)
COc1ccc(Nc2nnc(SCC(=O)/C=C3/N(C)c4ccccc4C3(C)C)s2)cc1	L major viab 96
Cc1ccc(NC(=O)CC(=O)c2ccc([N+](=O)[O-])cc2)cc1S(=O)(=O)Nc1cccc(Cl)c1	L major viab 51.0
c1nc2n(n1)C1=C(CCCC1)C1(CCCCC1)N2	none
Cc1sc2nc(CSc3ccccc3)nc(N3CCOCC3)c2c1C	L major viab 82
CCC(C)NCCCCOc1cc(C)cc(C(C)C)c1 (stereo not drawn)	L major viab 91
COCCCNC(=S)N1CCCN(c2nc3c(C)c(C)ccc3cc2C#N)CC1	WT yeast gro inh 69 (no result: PMI activator, PMI act hi M6P)
COc1ccc(N=C2SC(CC(=O)Nc3ccccc3OC)C(=O)N2Cc2ccco2)cc1 (stereo not drawn)	L major viab 99.2
COc1cccc(F)c1C(=O)NC(=O)Nc1ccc2nc(C)oc2c1	none (no result: L major viab, PMI activator, WT yeast gro inh, PMI act hi M6P)
CCOc1ccc(NC(=O)N(C2CCCCC2)C(C)c2ccncc2)cc1 (stereo not drawn)	none
Cc1ccc(OCc2nnc(N)s2)cc1C	none (no result: L major viab, PMI activator, Rad51 HR inh, WT yeast gro inh, PMI act hi M6P)
COc1cccc(NC(=O)COC(=O)CNS(=O)(=O)c2c(F)cccc2F)c1	none
Cc1noc(C)c1COc1cccc(C(=O)NCc2cccc(Cl)c2)c1	L major viab 73.0
Cc1ccc(S(=O)(=O)NNc2ccccc2)cc1	PMI act hi M6P 2.1
COc1cccc(CN=c2c([N+](=O)[O-])nn(-c3ccccc3C)n2O)c1	none
Cc1ccccc1NC(=O)C1Cc2ccccc2CN1C(=O)OCc1ccccc1 (stereo not drawn)	L major viab 92.1
